Calls of active or inactive are those of the source. The calls are words filed in the database; no cut-off is given here.
Experiments:
HEK-293T [1] = assay: Cellular protein labelling in HEK293T cells transfected with PARK7 siRNA assessed as PARK7 specific band formation at 5 uM incubated for 4 hrs by SDS-PAGE based fluorescence scanning immunoblotting analysis; assay type: functional, cell-based; details: Homo sapiens
Summary of the method: (§1)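 HEK293T or A549 cells reverse-transfected with pooled PARK7 siRNA (Dharmafect 1), grown 48 h, then given probe at 5 μM final for 4 h. Lysates analysed by SDS-PAGE fluorescence scan and PARK7 immunoblot against control-transfected cells.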

HEK-293T [2] = assay: Cellular protein labelling in HEK293T cells transfected with PARK7 siRNA assessed as unspecific 55-75 kDa band formation at 5 uM incubated for 4 hrs by SDS-PAGE based fluorescence scanning immunoblotting analysis; assay type: functional, cell-based; details: Homo sapiens; summary of the method: as §1
[3] = target: T1, Parkinson disease protein 7 (Homo sapiens) (UniProt Q99497); assay: Binding affinity to recombinant human PARK7 at 2 uM incubated for 1 hrs by coomassie staining based SDS-PAGE fluorescence scanning analysis relative to control
T1 sequence (whole entry): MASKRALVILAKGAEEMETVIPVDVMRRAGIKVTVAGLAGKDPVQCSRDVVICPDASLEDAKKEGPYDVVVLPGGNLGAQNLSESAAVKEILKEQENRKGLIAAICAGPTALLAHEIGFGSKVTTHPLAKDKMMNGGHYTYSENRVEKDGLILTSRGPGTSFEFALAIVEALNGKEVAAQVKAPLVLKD

[4] = target: T1, Parkinson disease protein 7 (Homo sapiens); assay: Binding affinity to PARK7 in human A549 cells assessed as band shift at 5 uM incubated for 24 hrs by SDS-PAGE based fluorescence scanning immunoblotting analysis; assay type: cell-based
Summary of the method: (§2)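 Probes applied to intact HEK293T or A549 cells at 5 μM final for 24 h, then lysed. Read-out by SDS-PAGE fluorescence scan and immunoblot against PARK7, looking at the ~25 kDa labelled band, PARK7 band shift and extra bands.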

[5] = target: T1, Parkinson disease protein 7 (Homo sapiens); assay: Binding affinity to PARK7 in human A549 cells upto 10 uM incubated for 4 hrs by SDS-PAGE based fluorescence scanning immunoblotting analysis; assay type: cell-based
Summary of the method: (§3)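 HEK293T or A549 cells given the Bodipy probe at 0–10 μM for 4 h, then lysed. Lysates run on 12% Bis-Tris SDS-PAGE and fluorescence-scanned. Immunoblot for PARK7 with β-actin as loading control.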

[6] = target: T1, Parkinson disease protein 7 (Homo sapiens); assay: Binding affinity to PARK7 in A549 cells assessed as band shift at 5 uM incubated for 24 hrs by SDS-PAGE based fluorescence scanning immunoblotting analysis
A549 [7] = assay: Cellular protein labelling in human A549 cells transfected with PARK7 siRNA assessed as unspecific 55-75 kDa band formation at 5 uM incubated for 4 hrs by SDS-PAGE based fluorescence scanning immunoblotting analysis; assay type: functional, cell-based; summary of the method: as §1
[8] = Drug penetration in human A549 cells at 5 uM incubated for 1 hrs by DAPI staining based confocal microscopic analysis; assay type: ADME, cell-based; details: a549, 1 h
Summary of the method: (§4)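 A549 cells incubated with probes at 5 μM final over a time course (1–24 h). For microscopy, cells on coverslips were fixed in 3.7% formaldehyde/PBS for 20 min, mounted with DAPI and imaged by confocal (63× oil). In parallel, cells were lysed for SDS-PAGE fluorescence scan and PARK7 immunoblot.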

[9] = target: T1, Parkinson disease protein 7 (Homo sapiens); assay: Binding affinity to PARK7 in HEK293T cells upto 10 uM incubated for 4 hrs by SDS-PAGE based fluorescence scanning immunoblotting analysis; assay type: cell-based; summary of the method: as §3
[10] = target: T1, Parkinson disease protein 7 (Homo sapiens); assay: Binding affinity to recombinant human PARK7 incubated for 1 hrs by coomassie staining based SDS-PAGE fluorescence scanning analysis; details: dose 0.1-10 µM
A549 (Homo sapiens) = assay: Cellular protein labelling in A549 cells assessed as unspecific 55-75 kDa band formation at 5 uM by SDS-PAGE based fluorescence scanning immunoblotting analysis
A549 [11] = assay: Cellular protein labelling in human A549 cells transfected with PARK7 siRNA assessed as PARK7 specific band formation at 5 uM incubated for 4 hrs by SDS-PAGE based fluorescence scanning immunoblotting analysis; assay type: functional, cell-based; summary of the method: as §1
[12] = target: T1, Parkinson disease protein 7 (Homo sapiens); assay: Binding affinity to PARK7 in human A549 cells assessed as band shift at 5 uM incubated for 4 hrs by SDS-PAGE based fluorescence scanning immunoblotting analysis relative to control; assay type: cell-based; summary of the method: as §4
A549 [13] = assay: Cellular protein labelling in human A549 cells assessed as unspecific 55-75 kDa band formation at 5 uM by SDS-PAGE based fluorescence scanning immunoblotting analysis; assay type: functional, cell-based; summary of the method: as §2

Activity [3]: 100%
Activity [4]: Active
Activity [5]: Active
Activity [6]: Active
Drug uptake [8]: Active
Activity [9]: Active
Activity [10]: Dose-Dependent Effect
Activity [12]: 100%
SMILES: CC1=CC(C)=[N+]2C1=C(CCCCc1cn(-c3ccc(F)c(C(=O)N4CCc5nc(NC(=O)[C@@H]6CCN(C#N)C6)sc5C4)c3)nn1)c1c(C)cc(C)n1[B-]2(F)F
Activity (HEK-293T [1]): inactive
Activity (HEK-293T [2]): Active
Activity (A549 [7]): Active
Activity (A549 (Homo sapiens)): Active
Activity (A549 [11]): inactive
Activity (A549 [13]): Active

Source: ChEMBL document CHEMBL5506034, “Development of Inhibitors, Probes, and PROTAC Provides a Complete Toolbox to Study PARK7 in the Living Cell” (J Med Chem, 2024)
